{
  "source": "ChEMBL document CHEMBL2311500",
  "about": "“Identification and characterization of small molecules as potent and specific EPAC2 antagonists” (J Med Chem, 2013)",
  "key": {"[1]": {"biological_target": "T1, Rap guanine nucleotide exchange factor 4 (Homo sapiens, UniProt Q8WZA2)", "test": "Antagonist activity at recombinant EPAC2 (unknown origin) assessed 8-NBD-cAMP substrate fluorescence intensity by substrate competing assay"}, "Homo sapiens [2]": {"species_on_record": "Homo sapiens", "test": "Inhibition of PKA1 (unknown origin) assessed as inhibition of cAMP-induced activation at 25 uM by spectrophotometric analysis", "method_in_brief": "(§1)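 Coupled pyruvate kinase/lactate dehydrogenase assay following NADH oxidation at 340 nm, at room temperature. The reaction was started with Kemptide (0.26 mM final). H89 (25 µM) served as the inhibition control.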"}, "[3]": {"biological_target": "T2, Rap guanine nucleotide exchange factor 3 (Homo sapiens) (UniProt O95398)", "T2 sequence (whole entry)": "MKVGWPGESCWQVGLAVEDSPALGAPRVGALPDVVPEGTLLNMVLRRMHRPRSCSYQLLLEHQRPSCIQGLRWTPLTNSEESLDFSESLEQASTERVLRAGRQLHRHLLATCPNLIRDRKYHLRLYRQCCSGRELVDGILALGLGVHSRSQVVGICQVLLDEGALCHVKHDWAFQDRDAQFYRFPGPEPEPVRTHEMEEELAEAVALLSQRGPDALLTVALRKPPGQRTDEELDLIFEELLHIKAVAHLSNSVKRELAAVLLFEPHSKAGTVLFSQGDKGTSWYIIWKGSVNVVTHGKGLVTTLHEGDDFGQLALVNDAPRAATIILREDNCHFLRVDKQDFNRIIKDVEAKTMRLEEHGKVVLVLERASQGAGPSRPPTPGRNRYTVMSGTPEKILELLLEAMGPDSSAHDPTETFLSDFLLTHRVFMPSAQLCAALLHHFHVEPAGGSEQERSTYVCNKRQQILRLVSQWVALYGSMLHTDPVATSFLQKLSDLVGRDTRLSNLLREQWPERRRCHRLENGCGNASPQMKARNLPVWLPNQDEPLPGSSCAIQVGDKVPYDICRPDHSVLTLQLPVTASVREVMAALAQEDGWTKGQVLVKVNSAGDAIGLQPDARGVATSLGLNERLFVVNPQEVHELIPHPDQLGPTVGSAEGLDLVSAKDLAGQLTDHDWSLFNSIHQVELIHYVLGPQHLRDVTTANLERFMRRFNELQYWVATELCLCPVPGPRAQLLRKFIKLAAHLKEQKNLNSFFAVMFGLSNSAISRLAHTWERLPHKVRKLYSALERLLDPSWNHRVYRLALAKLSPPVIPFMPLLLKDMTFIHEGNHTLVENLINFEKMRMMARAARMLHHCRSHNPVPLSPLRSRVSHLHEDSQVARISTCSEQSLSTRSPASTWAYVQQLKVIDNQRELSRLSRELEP", "test": "Inhibition of recombinant EPAC1 (unknown origin) assessed as inhibition of cAMP-mediated RAP1-GDP exchange activity at 25 uM by spectrofluorometric analysis", "method_in_brief": "(§2)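 Purified recombinant full-length EPAC1 or EPAC2 with 0.2 µM Mant-GDP-loaded Rap1B(1-167) in 50 mM Tris pH 7.5, 50 mM NaCl, 5 mM MgCl2, 1 mM DTT and 20 µM unlabeled GDP. […] Fluorescence decay (ex 366/em 450 nm) was recorded every 60 s over 6000 s.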"}, "Homo sapiens [4]": {"species_on_record": "Homo sapiens", "test": "Inhibition of PKA2 (unknown origin) assessed as inhibition of cAMP-induced activation at 25 uM by spectrophotometric analysis", "method_in_brief": "as §1"}, "[5]": {"biological_target": "T1, Rap guanine nucleotide exchange factor 4", "test": "Inhibition of recombinant EPAC2 (unknown origin) assessed as inhibition of cAMP-mediated guanine nucleotide exchange factor activity at 25 uM by spectrofluorometric analysis", "method_in_brief": "as §2"}, "[6]": {"biological_target": "T2, Rap guanine nucleotide exchange factor 3 (Homo sapiens)", "test": "Inhibition FL-tagged full length human EPAC1 expressed in HEK293 cells assessed as inhibition of 007-AM-induced activation at 10 uM by FRET assay", "assay_type": "cell-based"}, "[7]": {"biological_target": "T1, Rap guanine nucleotide exchange factor 4", "settings": "HEK293, 10 uM"}, "HEK293": {"system": "HEK293", "test": "Inhibition of N-terminal CFP/C-terminal YFP tagged PKA (unknown origin) expressed in HEK293 cells assessed as inhibition of 8-Br-cAMP-AM-induced activation at 10 uM by FRET assay", "assay_type": "cell-based", "settings": "Homo sapiens"}},
  "note": "The source made the active and inactive calls. The calls are words filed in the database; no cut-off is given here.",
  "data": [
    {"smiles": "CCc1cccn1S(=O)(=O)c1cc(C)cc(C)c1", "values": [
      {"measurement": "IC50", "setting": "[1]", "result": 4.7, "unit": "µM"}
    ]},
    {"smiles": "Cc1cc(C)c(S(=O)(=O)n2ccc3ccccc32)c(C)c1", "values": [
      {"measurement": "IC50", "setting": "[1]", "result": 1.2, "unit": "µM"}
    ]},
    {"smiles": "COc1ccc(S(=O)(=O)c2c(C)cc(C)cc2C)cc1", "values": [
      {"measurement": "IC50", "setting": "[1]", "result": 1.9, "unit": "µM"}
    ]},
    {"smiles": "Nc1ccc(Nc2ccc(N)cc2S(=O)(=O)O)cc1", "values": [
      {"measurement": "IC50", "setting": "[1]", "result": 18, "unit": "µM"}
    ]},
    {"smiles": "Cc1cc(C)c(Nc2cc(Cl)cc(Cl)c2)c(C)c1", "values": [
      {"measurement": "IC50", "setting": "[1]", "result": 0.9, "unit": "µM"}
    ]},
    {"smiles": "Cc1cc(C)c(S(=O)(=O)c2ccc(OCCN)cc2)c(C)c1", "values": [
      {"measurement": "IC50", "setting": "[1]", "result": "> 300", "unit": "µM"}
    ]},
    {"smiles": "Cc1cc(C)c(S(=O)(=O)c2ccc(O)cc2)c(C)c1", "values": [
      {"measurement": "IC50", "setting": "[1]", "result": 13.5, "unit": "µM"}
    ]},
    {"smiles": "Cc1cc(C)c(S(=O)(=O)c2ccc(C3CCCCC3)cc2)c(C)c1", "values": [
      {"measurement": "IC50", "setting": "[1]", "result": "> 300", "unit": "µM"}
    ]},
    {"smiles": "Cc1cc(C)c(S(=O)(=O)c2ccc(I)cc2)c(C)c1", "values": [
      {"measurement": "IC50", "setting": "[1]", "result": 4, "unit": "µM"}
    ]},
    {"smiles": "Cc1cc(C)c(S(=O)(=O)c2ccc(OC3CCN(C(=O)OC(C)(C)C)CC3)cc2)c(C)c1", "values": [
      {"measurement": "IC50", "setting": "[1]", "result": "> 300", "unit": "µM"}
    ]},
    {"smiles": "Cc1cc(C)c(S(=O)(=O)n2ccc3cc(C(=O)O)ccc32)c(C)c1", "values": [
      {"measurement": "IC50", "setting": "[1]", "result": 10.8, "unit": "µM"}
    ]},
    {"smiles": "CCc1cccn1S(=O)(=O)c1ccc(C)cc1", "values": [
      {"measurement": "IC50", "setting": "[1]", "result": 4, "unit": "µM"}
    ]},
    {"smiles": "COC(=O)c1ccc2c(ccn2S(=O)(=O)c2c(C)cc(C)cc2C)c1", "values": [
      {"measurement": "IC50", "setting": "[1]", "result": "> 300", "unit": "µM"}
    ]},
    {"smiles": "Cc1ccc(Nc2c(C)cc(C)cc2C)cc1", "values": [
      {"measurement": "IC50", "setting": "[1]", "result": 3.8, "unit": "µM"}
    ]},
    {"smiles": "Cc1cc(C)c(S(=O)(=O)n2ccc3cnccc32)c(C)c1", "values": [
      {"measurement": "IC50", "setting": "[1]", "result": 8.9, "unit": "µM"}
    ]},
    {"smiles": "CCc1cccn1S(=O)(=O)c1ccc(C)cc1C", "values": [
      {"measurement": "IC50", "setting": "[1]", "result": 1.3, "unit": "µM"}
    ]},
    {"smiles": "Cc1cc(C)c(S(=O)(=O)c2ccc(-c3ccc(F)nc3)cc2)c(C)c1", "values": [
      {"measurement": "IC50", "setting": "[1]", "result": "> 300", "unit": "µM"}
    ]},
    {"smiles": "CCc1cccn1S(=O)(=O)c1ccc(OC)cc1", "values": [
      {"measurement": "IC50", "setting": "[1]", "result": 8, "unit": "µM"}
    ]},
    {"smiles": "CCc1cccn1S(=O)(=O)c1ccccc1C", "values": [
      {"measurement": "IC50", "setting": "[1]", "result": 5.3, "unit": "µM"}
    ]},
    {"smiles": "Cc1cc(C)c(Nc2nc(C)c(C)s2)c(C)c1", "values": [
      {"measurement": "IC50", "setting": "[1]", "result": "> 300", "unit": "µM"}
    ]},
    {"smiles": "Cc1cc(C)c(S(=O)(=O)n2ccc3cccnc32)c(C)c1", "values": [
      {"measurement": "IC50", "setting": "[1]", "result": 2.4, "unit": "µM"}
    ]},
    {"smiles": "Cc1cc(C)c(S(=O)(=O)c2ccc(OC3CCNCC3)cc2)c(C)c1", "values": [
      {"measurement": "IC50", "setting": "[1]", "result": "> 300", "unit": "µM"}
    ]},
    {"smiles": "CCCCCc1ccc(S(=O)(=O)c2c(C)cc(C)cc2C)cc1", "values": [
      {"measurement": "IC50", "setting": "[1]", "result": "> 300", "unit": "µM"}
    ]},
    {"smiles": "Cc1cc(C)c(Nc2cc(Cl)ccc2Cl)c(C)c1", "values": [
      {"measurement": "IC50", "setting": "[1]", "result": 0.4, "unit": "µM"},
      {"measurement": "inhibition", "setting": "Homo sapiens [2]", "result": "inactive"},
      {"measurement": "inhibition", "setting": "[3]", "result": "inactive"},
      {"measurement": "inhibition", "setting": "Homo sapiens [4]", "result": "inactive"},
      {"measurement": "inhibition", "setting": "[5]", "result": "Active"}
    ]},
    {"smiles": "O=S(=O)(NCCNC/C=C/c1ccc(Br)cc1)c1cccc2cnccc12", "values": [
      {"measurement": "inhibition", "setting": "Homo sapiens [2]", "result": "Active"},
      {"measurement": "inhibition", "setting": "Homo sapiens [4]", "result": "Active"}
    ]},
    {"smiles": "Cc1cc(C)c(S(=O)(=O)n2ccc3ncccc32)c(C)c1", "values": [
      {"measurement": "IC50", "setting": "[1]", "result": 3.8, "unit": "µM"}
    ]},
    {"smiles": "Cc1cc(C)c(S(=O)(=O)n2ccc3ccncc32)c(C)c1", "values": [
      {"measurement": "IC50", "setting": "[1]", "result": 12.6, "unit": "µM"}
    ]},
    {"smiles": "CCc1cccn1S(=O)(=O)c1ccc(C(F)(F)F)cc1", "values": [
      {"measurement": "IC50", "setting": "[1]", "result": "> 300", "unit": "µM"}
    ]},
    {"smiles": "Cc1cc(C)c(S(=O)(=O)c2cc(C)c(C)cc2C)c(C)c1", "values": [
      {"measurement": "IC50", "setting": "[1]", "result": 0.7, "unit": "µM"}
    ]},
    {"smiles": "Cc1ccc(S(=O)(=O)c2c(C)cc(C)cc2C)cc1", "values": [
      {"measurement": "inhibition", "setting": "Homo sapiens [2]", "result": "inactive"},
      {"measurement": "inhibition", "setting": "[3]", "result": "inactive"},
      {"measurement": "inhibition", "setting": "Homo sapiens [4]", "result": "inactive"},
      {"measurement": "inhibition", "setting": "[5]", "result": "Active"}
    ]},
    {"smiles": "Cc1cc(C)c(S(=O)(=O)n2cc(C)cc2C)c(C)c1", "values": [
      {"measurement": "inhibition", "setting": "[6]", "result": "inactive"},
      {"measurement": "inhibition", "setting": "Homo sapiens [2]", "result": "inactive"},
      {"measurement": "inhibition", "setting": "[3]", "result": "inactive"},
      {"measurement": "inhibition", "setting": "Homo sapiens [4]", "result": "inactive"},
      {"measurement": "inhibition", "setting": "[5]", "result": "Active"},
      {"measurement": "inhibition", "setting": "[7]", "result": "Active"},
      {"measurement": "inhibition", "setting": "HEK293", "result": "inactive"}
    ]},
    {"smiles": "Cc1cc(C)c(S(=O)(=O)c2ccc(OC3CCCCC3)cc2)c(C)c1", "values": [
      {"measurement": "IC50", "setting": "[1]", "result": "> 300", "unit": "µM"}
    ]}
  ]
}
